This passage reports IC50 results from ChEMBL document CHEMBL1148431, “Structure-activity relationships of novel potent MurF inhibitors” (Bioorg Med Chem Lett, 2004).

The target in this assay is T1, UDP-N-acetylmuramoylalanine-D-glutamyl-lysine-D-alanyl-D-alanine ligase (Streptococcus pneumoniae R6, UniProt Q8DNV6).
T1 sequence (Q8DNV6 whole entry): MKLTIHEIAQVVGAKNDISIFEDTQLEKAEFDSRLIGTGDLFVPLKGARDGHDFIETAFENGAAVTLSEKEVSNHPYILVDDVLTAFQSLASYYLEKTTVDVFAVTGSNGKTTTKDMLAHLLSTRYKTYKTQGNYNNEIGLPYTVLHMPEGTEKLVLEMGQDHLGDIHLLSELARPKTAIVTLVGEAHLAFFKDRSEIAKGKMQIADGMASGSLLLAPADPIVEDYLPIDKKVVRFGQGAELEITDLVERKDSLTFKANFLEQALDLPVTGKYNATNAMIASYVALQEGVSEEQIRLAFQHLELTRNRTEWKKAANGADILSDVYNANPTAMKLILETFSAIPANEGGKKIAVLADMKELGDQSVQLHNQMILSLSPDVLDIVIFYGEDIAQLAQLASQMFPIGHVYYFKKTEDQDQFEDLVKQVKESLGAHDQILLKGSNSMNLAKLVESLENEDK
As to the kind of experiment: Antibacterial activity against UDP-MurNAc-pentapeptide synthetase from Streptococcus pneumoniae. The gist of the method: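 Activity was read as radiolabeled free phosphate released. IC50 was read graphically from four-point concentration plots spanning it. Each point is the mean of at least two determinations, and each IC50 the mean of at least two independent plots.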

`CN(C)CCCNS(=O)(=O)c1ccc(Cl)c(C(=O)Nc2sc3c(c2C#N)CCC3)c1` showed a half-inhibitory concentration (IC50) greater than 100 µM.

As to `CCN(CC)S(=O)(=O)c1ccc(Cl)c(C(=O)Nc2sc3c(c2C#N)CCC3)c1`, the IC50 is 8 µM. The result for `N#Cc1c(NC(=O)c2cc(S(=O)(=O)N3CCOCC3)c(Cl)cc2Cl)sc2c1CCC2` reads 0.3 µM; that for `CCOC(=O)c1c(NC(=O)c2cc(S(=O)(=O)N(CC)CC)ccc2Cl)sc2c1CCC2`, greater than 100 µM. The result for `N#Cc1c(NC(=O)c2cc(S(=O)(=O)N3CCOCC3)c(F)cc2Cl)sc2c1CCC2` reads 6.4 µM. For the compound `N#Cc1c(NC(=O)c2cc(S(=O)(=O)Nc3ccccc3)ccc2Cl)sc2c1CCC2`, it took 26 µM to reach half-maximal inhibition (IC50). The result for `CCN(CC)S(=O)(=O)c1cc(C(=O)Nc2sc3c(c2C#N)CCC3)c(Cl)cc1Cl` reads 5.2 µM; that for `CCOc1ccc(S(=O)(=O)N2CCOCC2)cc1C(=O)Nc1sc2c(c1C#N)CCC2`, greater than 100 µM. The figure for `CNS(=O)(=O)c1ccc(Cl)c(C(=O)Nc2sc3c(c2C#N)CCC3)c1` is 15 µM. The figure for `CCN(CC)S(=O)(=O)c1ccc(Cl)c(C(=O)N(C)c2sc3c(c2C#N)CCC3)c1` is greater than 100 µM.

`CCN(CC)S(=O)(=O)c1ccc(Cl)c(C(=O)Nc2sc3c(c2C(N)=O)CCC3)c1` showed an IC50 of 66 µM.

The compound `CCN(CC)S(=O)(=O)c1cc(C(=O)Nc2sc3c(c2C#N)CCC(c2ccc(O)cc2)C3)c(Cl)cc1Cl` (centres undefined) yielded an IC50 of 0.067 µM. The result for `CN(C)c1ccc(S(=O)(=O)N2CCOCC2)cc1C(=O)Nc1sc2c(c1C#N)CCC2` reads greater than 100 µM; that for `CN(C)CCCNc1ccc(S(=O)(=O)N2CCOCC2)cc1C(=O)Nc1sc2c(c1C#N)CCC2`, 74 µM. The figure for `CCN(CC)S(=O)(=O)c1ccc(Cl)c(CNc2sc3c(c2C#N)CCC3)c1` is greater than 100 µM; for `CCN(CC)S(=O)(=O)c1ccc(Cl)c(C(=O)Nc2sc3c(c2CNC(C)=O)CCC3)c1` it is greater than 100 µM; for `CCN(CC)S(=O)(=O)c1ccc(Cl)c(C(=O)Nc2sc3c(c2C#N)CCCC3)c1` it is 1.4 µM.

The compound `CCOC(=O)C1CCc2c(sc(NC(=O)c3cc(S(=O)(=O)N(CC)CC)ccc3Cl)c2C#N)C1` (centres undefined) registered an IC50 of 6 µM. In turn, `CCN(CC)S(=O)(=O)c1ccc(Cl)c(C(=O)Nc2sc3c(c2C#N)CCCCC3)c1` yielded a concentration for half-maximal inhibition (IC50) of 3.4 µM. `CCN(CC)S(=O)(=O)c1ccc(Cl)c(C(=O)Nc2sc3c(c2C#N)CCC(c2ccc(O)cc2)C3)c1` (centres undefined) returned a half-inhibitory concentration (IC50) of 0.054 µM.

`CNc1cc(Cl)c(C(=O)Nc2sc3c(c2C#N)CCC3)cc1S(=O)(=O)N1CCOCC1` registered an IC50 of 62 µM. The figure for `N#Cc1c(NC(=O)c2cc(S(=O)(=O)N3CCOCC3)c(Cl)cc2Cl)sc2c1CCC(c1ccc(O)cc1)C2` (centres undefined) is 0.022 µM; for `N#Cc1c(NC(=O)c2cccc(S(=O)(=O)N3CCOCC3)c2)sc2c1CCC2` it is greater than 100 µM. The result for `N#Cc1c(NC(=O)c2cc(S(=O)(=O)N3CCOCC3)c(Cl)cc2Cl)sc2c1CCCC2` reads 1 µM. The result for `CC(COc1ccc(S(=O)(=O)N2CCOCC2)cc1C(=O)Nc1sc2c(c1C#N)CCC2)c1ccccc1` (centres undefined) reads greater than 100 µM; that for `CCN(CC)S(=O)(=O)c1ccc(Cl)c(C(C)Nc2sc3c(c2C#N)CCC3)c1` (centres undefined), greater than 100 µM; that for `N#Cc1c(NC(=O)c2cc(S(=O)(=O)N3CCOCC3)c(Cl)cc2Cl)sc2c1CCC(c1ccccc1)C2` (centres undefined), 0.07 µM. Consider `N#Cc1c(NC(=O)c2cc(S(=O)(=O)N3CCOCC3)ccc2Cl)sc2c1CCCC2`, for which the midpoint of inhibition, the IC50, lay at 1.7 µM. The figure for `N#Cc1c(NC(=O)c2cc(S(=O)(=O)N3CCOCC3)ccc2Cl)sc2c1CCC2` is 9 µM; for `N#Cc1c(NC(=O)c2cc(S(=O)(=O)N3CCOCC3)ccc2Cl)sc2c1CCCCC2` it is 4.2 µM; for `N#Cc1c(NC(=O)c2cc(S(=O)(=O)N3CCOCC3)ccc2Br)sc2c1CCC2` it is 4.2 µM.

For the compound `CN(C)CCCNc1cc(Cl)c(C(=O)Nc2sc3c(c2C#N)CCC3)cc1S(=O)(=O)N1CCOCC1`, the IC50 was greater than 100 µM. The result for `CCN(CC)S(=O)(=O)c1ccc(Cl)c(C(=O)Nc2sc3c(c2CN)CCC3)c1` reads greater than 100 µM. The figure for `N#Cc1c(NC(=O)c2cc(S(=O)(=O)N3CCOCC3)c(NCCCO)cc2Cl)sc2c1CCC2` is greater than 100 µM.
